Laboratory results: ChEMBL document CHEMBL1149298, “Stereochemical studies of the monocyclic agouti-related protein (103-122) Arg-Phe-Phe residues: conversion of a melanocortin-4 receptor antagonist into an agonist and results in the discovery of a potent and selective melanocortin-1 agonist” (J Med Chem, 2004)

How the values were obtained:
[1] = target: Melanocyte-stimulating hormone receptor (Mus musculus, UniProt Q01727); assay: Agonist activity at mouse MC1R expressed in HEK293 cells by beta-galactosidase assay; format: functional, cell-based
Melanocyte-stimulating hormone receptor, sequence (Q01727 whole entry): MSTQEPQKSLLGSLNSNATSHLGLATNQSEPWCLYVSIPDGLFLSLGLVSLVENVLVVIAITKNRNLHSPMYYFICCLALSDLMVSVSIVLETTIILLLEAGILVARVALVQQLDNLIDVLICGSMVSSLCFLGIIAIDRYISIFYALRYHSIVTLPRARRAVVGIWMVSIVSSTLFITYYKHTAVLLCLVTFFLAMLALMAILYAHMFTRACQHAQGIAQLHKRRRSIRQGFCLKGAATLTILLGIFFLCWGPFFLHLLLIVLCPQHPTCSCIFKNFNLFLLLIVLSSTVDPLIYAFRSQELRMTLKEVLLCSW

Melanocortin receptor 3 [2] = target: T1, Melanocortin receptor 3 (Mus musculus, UniProt P33033); assay: Agonist activity at mouse MC3R expressed in HEK293 cells by beta-galactosidase assay; format: functional, cell-based
T1 sequence (P33033 whole entry): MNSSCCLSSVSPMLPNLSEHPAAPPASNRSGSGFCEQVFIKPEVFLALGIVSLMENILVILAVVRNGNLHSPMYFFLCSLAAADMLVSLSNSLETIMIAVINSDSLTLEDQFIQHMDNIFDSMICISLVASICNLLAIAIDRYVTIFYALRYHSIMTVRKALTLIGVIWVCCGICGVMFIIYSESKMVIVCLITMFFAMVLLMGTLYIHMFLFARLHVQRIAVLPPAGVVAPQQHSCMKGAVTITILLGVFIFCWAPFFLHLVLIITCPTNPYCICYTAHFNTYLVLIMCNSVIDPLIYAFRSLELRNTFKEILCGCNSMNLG

Melanocortin receptor 4 [3] = target: T2, Melanocortin receptor 4 (Mus musculus, UniProt P56450); assay: Agonist activity at mouse MC4R expressed in HEK293 cells by beta-galactosidase assay; format: functional, cell-based
T2 sequence (P56450 whole entry): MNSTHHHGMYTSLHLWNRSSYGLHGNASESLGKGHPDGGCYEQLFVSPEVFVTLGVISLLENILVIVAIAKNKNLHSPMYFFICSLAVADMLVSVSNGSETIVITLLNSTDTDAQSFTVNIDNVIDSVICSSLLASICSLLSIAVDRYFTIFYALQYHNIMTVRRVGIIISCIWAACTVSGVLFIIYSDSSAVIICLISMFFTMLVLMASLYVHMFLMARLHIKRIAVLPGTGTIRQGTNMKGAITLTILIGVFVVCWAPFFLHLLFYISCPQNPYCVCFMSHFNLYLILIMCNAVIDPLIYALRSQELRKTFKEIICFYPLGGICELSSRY

Melanocortin receptor 5 = Melanocortin receptor 5 (Mus musculus, UniProt P41149); assay: Agonist activity at mouse MC5R expressed in HEK293 cells by beta-galactosidase assay; format: functional, cell-based
Melanocortin receptor 5, sequence (P41149 whole entry): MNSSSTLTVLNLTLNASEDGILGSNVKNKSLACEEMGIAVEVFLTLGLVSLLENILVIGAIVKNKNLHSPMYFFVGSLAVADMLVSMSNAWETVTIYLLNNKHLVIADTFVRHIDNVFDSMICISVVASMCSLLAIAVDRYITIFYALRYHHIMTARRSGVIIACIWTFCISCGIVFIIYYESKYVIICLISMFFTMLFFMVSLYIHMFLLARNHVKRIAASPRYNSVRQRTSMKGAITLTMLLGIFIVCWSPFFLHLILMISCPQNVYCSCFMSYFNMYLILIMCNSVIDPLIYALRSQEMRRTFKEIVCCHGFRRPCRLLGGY

[4] = target: Melanocortin receptor 3 (Mus musculus) (UniProt P33033); assay: Agonist activity at mouse MC3R expressed in HEK293 cells by beta-galactosidase assay at 100 uM relative to forskolin; format: functional, cell-based; settings: filed as agonist
Melanocortin receptor 3 (Mus musculus), sequence (P33033 whole entry): as the sequence (P33033 whole entry) above

[5] = target: Melanocortin receptor 4 (Mus musculus) (UniProt P56450); assay: Agonist activity at mouse MC4R expressed in HEK293 cells by beta-galactosidase assay at 100 uM relative to forskolin; format: functional, cell-based; settings: filed as agonist
Melanocortin receptor 4 (Mus musculus), sequence (P56450 whole entry): as the sequence (P56450 whole entry) above

Melanocortin receptor 3 [6] = target: T1, Melanocortin receptor 3; assay: Displacement of MT2 from mouse MC3R expressed in HEK293 cells; format: cell-based
How it was run: (§1)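 Antagonism was measured in the same CRE/β-galactosidase assay in HEK-293 cells stably expressing the mouse receptor, as the dose-dependent competitive shift of MTII agonist response. pA2 was obtained by Schild analysis and converted to Ki. Values are means of duplicate wells from at least three independent experiments, ± SEM.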

Melanocortin receptor 4 [7] = target: T2, Melanocortin receptor 4; assay: Displacement of MT2 from mouse MC4R expressed in HEK293 cells; format: cell-based; how it was run: as §1
Mus musculus [8] = species: Mus musculus; assay: Selectivity for mouse MC1R over mouse MC3R
Mus musculus [9] = species: Mus musculus; assay: Selectivity for mouse MC1R over mouse MC4R
Mus musculus [10] = species: Mus musculus; assay: Selectivity for mouse MC1R over mouse MC5R

| SMILES | EC50 [1] | EC50 (Melanocortin receptor 3 [2]) | EC50 (Melanocortin receptor 4 [3]) | EC50 (Melanocortin receptor 5) | Activity [4] [%] | Activity [5] [%] | pA2 (Melanocortin receptor 3 [6]) | pA2 (Melanocortin receptor 4 [7]) | Selectivity ratio (Mus musculus [8]) | Selectivity ratio (Mus musculus [9]) | Selectivity ratio (Mus musculus [10]) |
| --- | --- | --- | --- | --- | --- | --- | --- | --- | --- | --- | --- |
| CC(C)C[C@H](NC(=O)[C@H](CCCCN)NC(=O)[C@H](CCCNC(=N)N)NC(=O)[C@H](C)NC(=O)[C@H](Cc1ccc(O)cc1)NC(=O)[C@@H]1CSSC[C@H](NC(=O)[C@H](Cc2ccc(O)cc2)NC(=O)[C@H](C)NC(=O)[C@@H](NC(=O)[C@H](C)NC(=O)[C@H](C)NC(=O)[C@@H]2CCCN2C(=O)[C@@H](N)CC(=O)O)[C@@H](C)O)C(=O)N[C@H](CCCNC(=N)N)C(=O)N[C@H](Cc2ccccc2)C(=O)N[C@H](Cc2ccccc2)C(=O)N[C@@H](CC(N)=O)C(=O)N[C@@H](C)C(=O)N[C@@H](Cc2ccccc2)C(=O)N1)C(=O)O | 3.75 µM (agonist) | 22.6 µM (agonist) | 21.5 µM (agonist) | 13.2 µM (agonist) | – | – | – | – | – | – | – |
| CC(C)C[C@H](NC(=O)[C@H](CCCCN)NC(=O)[C@H](CCCNC(=N)N)NC(=O)[C@H](C)NC(=O)[C@H](Cc1ccc(O)cc1)NC(=O)[C@@H]1CSSC[C@H](NC(=O)[C@H](Cc2ccc(O)cc2)NC(=O)[C@H](C)NC(=O)[C@@H](NC(=O)[C@H](C)NC(=O)[C@H](C)NC(=O)[C@@H]2CCCN2C(=O)[C@@H](N)CC(=O)O)[C@@H](C)O)C(=O)N[C@H](CCCNC(=N)N)C(=O)N[C@H](Cc2ccccc2)C(=O)N[C@@H](Cc2ccccc2)C(=O)N[C@@H](CC(N)=O)C(=O)N[C@@H](C)C(=O)N[C@@H](Cc2ccccc2)C(=O)N1)C(=O)O | 1.75 µM (agonist) | 5.51 µM (agonist) | 8.3 µM (agonist) | 4.6 µM (agonist) | – | – | – | – | – | – | – |
| CC(C)C[C@H](NC(=O)[C@H](CCCCN)NC(=O)[C@H](CCCNC(=N)N)NC(=O)[C@H](C)NC(=O)[C@H](Cc1ccc(O)cc1)NC(=O)[C@@H]1CSSC[C@H](NC(=O)[C@H](Cc2ccc(O)cc2)NC(=O)[C@H](C)NC(=O)[C@@H](NC(=O)[C@H](C)NC(=O)[C@H](C)NC(=O)[C@@H]2CCCN2C(=O)[C@@H](N)CC(=O)O)[C@@H](C)O)C(=O)N[C@H](CCCNC(=N)N)C(=O)N[C@@H](Cc2ccccc2)C(=O)N[C@H](Cc2ccccc2)C(=O)N[C@@H](CC(N)=O)C(=O)N[C@@H](C)C(=O)N[C@@H](Cc2ccccc2)C(=O)N1)C(=O)O | 5.27 µM (agonist) | – | 8.33 µM (agonist) | 19.8 µM (agonist) | 70 | – | – | – | – | – | – |
| CC(C)C[C@H](NC(=O)[C@H](CCCCN)NC(=O)[C@H](CCCNC(=N)N)NC(=O)[C@H](C)NC(=O)[C@H](Cc1ccc(O)cc1)NC(=O)[C@@H]1CSSC[C@H](NC(=O)[C@H](Cc2ccc(O)cc2)NC(=O)[C@H](C)NC(=O)[C@@H](NC(=O)[C@H](C)NC(=O)[C@H](C)NC(=O)[C@@H]2CCCN2C(=O)[C@@H](N)CC(=O)O)[C@@H](C)O)C(=O)N[C@@H](CCCNC(=N)N)C(=O)N[C@@H](Cc2ccccc2)C(=O)N[C@H](Cc2ccccc2)C(=O)N[C@@H](CC(N)=O)C(=O)N[C@@H](C)C(=O)N[C@@H](Cc2ccccc2)C(=O)N1)C(=O)O (stereo in doubt; 1) | 0.96 µM (agonist) | – | – | > 100 µM (agonist) | – | – | 6.15 | 6.92 | – | – | – |
| CC(C)C[C@H](NC(=O)[C@H](CCCCN)NC(=O)[C@H](CCCNC(=N)N)NC(=O)[C@H](C)NC(=O)[C@H](Cc1ccc(O)cc1)NC(=O)[C@@H]1CSSC[C@H](NC(=O)[C@H](Cc2ccc(O)cc2)NC(=O)[C@H](C)NC(=O)[C@@H](NC(=O)[C@H](C)NC(=O)[C@H](C)NC(=O)[C@@H]2CCCN2C(=O)[C@@H](N)CC(=O)O)[C@@H](C)O)C(=O)N[C@@H](CCCNC(=N)N)C(=O)N[C@H](Cc2ccccc2)C(=O)N[C@H](Cc2ccccc2)C(=O)N[C@@H](CC(N)=O)C(=O)N[C@@H](C)C(=O)N[C@@H](Cc2ccccc2)C(=O)N1)C(=O)O | 0.064 µM (agonist) | 63.3 µM (agonist) | 6.24 µM (agonist) | 11.4 µM (agonist) | – | – | – | – | 990 | 98 | 180 |

The remaining lines, values ahead:

| EC50 [1] | EC50 (Melanocortin receptor 3 [2]) | EC50 (Melanocortin receptor 4 [3]) | EC50 (Melanocortin receptor 5) | Activity [4] [%] | Activity [5] [%] | pA2 (Melanocortin receptor 3 [6]) | pA2 (Melanocortin receptor 4 [7]) | Selectivity ratio (Mus musculus [8]) | Selectivity ratio (Mus musculus [9]) | Selectivity ratio (Mus musculus [10]) | SMILES |
| --- | --- | --- | --- | --- | --- | --- | --- | --- | --- | --- | --- |
| 0.093 µM (agonist) | – | – | 1.41 µM (agonist) | 50 | 75 | 6.14 | 6.56 | – | – | – | CC(C)C[C@H](NC(=O)[C@H](CCCCN)NC(=O)[C@H](CCCNC(=N)N)NC(=O)[C@H](C)NC(=O)[C@H](Cc1ccc(O)cc1)NC(=O)[C@@H]1CSSC[C@H](NC(=O)[C@H](Cc2ccc(O)cc2)NC(=O)[C@H](C)NC(=O)[C@@H](NC(=O)[C@H](C)NC(=O)[C@H](C)NC(=O)[C@@H]2CCCN2C(=O)[C@@H](N)CC(=O)O)[C@@H](C)O)C(=O)N[C@@H](CCCNC(=N)N)C(=O)N[C@H](Cc2ccccc2)C(=O)N[C@@H](Cc2ccccc2)C(=O)N[C@@H](CC(N)=O)C(=O)N[C@@H](C)C(=O)N[C@@H](Cc2ccccc2)C(=O)N1)C(=O)O |
| 6.33 µM (agonist) | – | 37.7 µM (agonist) | 18.3 µM (agonist) | 70 | – | – | – | – | – | – | CC(C)C[C@H](NC(=O)[C@H](CCCCN)NC(=O)[C@H](CCCNC(=N)N)NC(=O)[C@H](C)NC(=O)[C@H](Cc1ccc(O)cc1)NC(=O)[C@@H]1CSSC[C@H](NC(=O)[C@H](Cc2ccc(O)cc2)NC(=O)[C@H](C)NC(=O)[C@@H](NC(=O)[C@H](C)NC(=O)[C@H](C)NC(=O)[C@@H]2CCCN2C(=O)[C@@H](N)CC(=O)O)[C@@H](C)O)C(=O)N[C@H](CCCNC(=N)N)C(=O)N[C@@H](Cc2ccccc2)C(=O)N[C@@H](Cc2ccccc2)C(=O)N[C@@H](CC(N)=O)C(=O)N[C@@H](C)C(=O)N[C@@H](Cc2ccccc2)C(=O)N1)C(=O)O |
| 0.12 µM (agonist) | 13.7 µM (agonist) | 3.7 µM (agonist) | 2.22 µM (agonist) | – | – | – | – | – | – | – | CC(C)C[C@H](NC(=O)[C@H](CCCCN)NC(=O)[C@H](CCCNC(=N)N)NC(=O)[C@H](C)NC(=O)[C@H](Cc1ccc(O)cc1)NC(=O)[C@@H]1CSSC[C@H](NC(=O)[C@H](Cc2ccc(O)cc2)NC(=O)[C@H](C)NC(=O)[C@@H](NC(=O)[C@H](C)NC(=O)[C@H](C)NC(=O)[C@@H]2CCCN2C(=O)[C@@H](N)CC(=O)O)[C@@H](C)O)C(=O)N[C@@H](CCCNC(=N)N)C(=O)N[C@@H](Cc2ccccc2)C(=O)N[C@H](Cc2ccccc2)C(=O)N[C@@H](CC(N)=O)C(=O)N[C@@H](C)C(=O)N[C@@H](Cc2ccccc2)C(=O)N1)C(=O)O (stereo in doubt; 4) |
